Results taken from ChEMBL document CHEMBL1649381, “Domino approach to 2-aroyltrimethoxyindoles as novel heterocyclic combretastatin A4 analogues” (Eur J Med Chem, 2011).

How the values were obtained:
[1] = tested on: B16; test: Cytotoxicity against mouse B16 cells assessed as reduction in cell viability after 48 hrs by MTT assay; type: functional, cell-based; conditions: B16, 48 h
Procedure, shortened: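 B16 cells kept in DMEM with 2 mM L-glutamine, 10% FBS, penicillin/streptomycin at 37 °C, 5% CO2. After 48 h exposure, MTT was read at 562 nm with background subtracted. IC50 is the mean of three independent experiments.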

[2] = Inhibition of tubulin polymerization by DAPI fluorescent assay
Procedure, shortened: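 Tubulin (97% pure, 1 mg/ml final) in PME buffer (100 mM PIPES, 1 mM MgSO4, 2 mM EGTA) with DAPI and graded compound, colchicine as internal control. Preincubated 45 min at room temperature, then polymerization started by adding 1 mM GTP. Run 2 h at 37 °C with fluorescence excitation at 360 nm. IC50 taken from a semi-log plot of % inhibition against concentration.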

[3] = tested on: HCT-116; test: Antiproliferative activity against human HCT116 cells after 72 hrs by MTS assay; type: functional, cell-based; conditions: HCT-116, 72 h
Procedure, shortened: (§1)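 Cells grown in RPMI 1640 with 10% fetal calf serum, streptomycin and fungizone at 37 °C, 5% CO2. MTS reagent was added for 2 h and absorbance read at 490. IC50 is the concentration giving 50% growth inhibition.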

[4] = tested on: HCT-15; test: Antiproliferative activity against human HCT15 cells after 72 hrs by MTS assay; type: functional, cell-based; conditions: HCT-15, 72 h; procedure, shortened: as §1
[5] = tested on: HT-29; test: Antiproliferative activity against human HT-29 cells after 72 hrs by MTS assay; type: functional, cell-based; conditions: HT-29, 72 h; procedure, shortened: as §1

COc1cc2cc(C(=O)c3ccccc3)[nH]c2c(OC)c1OC
IC50 [1]: > 50 µM
IC50 [2]: 9 µM
IC50 [3]: > 50 µM
IC50 [4]: > 50 µM
IC50 [5]: > 50 µM

COc1ccc(C(=O)c2cc3cc(OC)c(OC)c(OC)c3[nH]2)cc1
IC50 [1]: > 50 µM
IC50 [2]: 12 µM

COc1cc2[nH]c(C(=O)c3ccccc3)cc2c(OC)c1OC
IC50 [1]: 45 µM
IC50 [2]: > 20 µM

COc1ccc(C(=O)c2cc3c(OC)c(OC)c(OC)cc3[nH]2)cc1F
IC50 [1]: 16 µM
IC50 [2]: > 20 µM

COc1cc2cc(C(=O)c3ccc(C)cc3)[nH]c2c(OC)c1OC
IC50 [1]: 10 µM
IC50 [2]: > 20 µM
IC50 [3]: > 50 µM
IC50 [4]: > 50 µM
IC50 [5]: > 50 µM

COc1ccc(C(=O)c2cc3cc(OC)c(OC)c(OC)c3[nH]2)cc1F
IC50 [1]: > 50 µM
IC50 [2]: 20 µM

COc1cc2cc(C(=O)/C=C/c3ccccc3)[nH]c2c(OC)c1OC
IC50 [1]: 33 µM
IC50 [2]: 18 µM

COc1ccc(/C=C\c2cc(OC)c(OC)c(OC)c2)cc1O [COMBRETASTATIN A4]
IC50 [1]: 0.005 µM
IC50 [2]: 0.27 µM
IC50 [3]: 0.001 µM
IC50 [4]: 0.001 µM
IC50 [5]: 0.013 µM

COc1cc2[nH]c(C(=O)c3ccc(C)cc3)cc2c(OC)c1OC
IC50 [1]: 10 µM
IC50 [2]: 4 µM
IC50 [3]: 2.8 µM
IC50 [4]: 0.61 µM
IC50 [5]: 1.09 µM

COc1cc2[nH]c(C(=O)/C=C/c3ccccc3)cc2c(OC)c1OC
IC50 [1]: 16 µM
IC50 [2]: > 20 µM

COc1ccc(C(=O)c2cc3c(OC)c(OC)c(OC)cc3[nH]2)cc1
IC50 [1]: > 50 µM
IC50 [2]: 9 µM
IC50 [3]: 4.2 µM
IC50 [4]: 0.45 µM
IC50 [5]: 1.24 µM

COc1ccc(C(=O)c2cc3c(OC)c(OC)c(OC)cc3[nH]2)cn1
IC50 [1]: > 50 µM
IC50 [2]: 15 µM

COc1cc2[nH]c(C(=O)c3ccc(C)c(N)c3)cc2c(OC)c1OC
IC50 [1]: 36 µM
IC50 [2]: 10 µM
IC50 [3]: 2 µM
IC50 [4]: 0.32 µM
IC50 [5]: 0.99 µM

COc1ccc(C(=O)c2cc3cc(OC)c(OC)c(OC)c3[nH]2)cn1
IC50 [1]: > 50 µM
IC50 [2]: 18 µM
